Experiments:
[1] = test system: Human immunodeficiency virus 1; test: (§1) Antiviral activity against BHAP-resistant viral strain HIV-1 MF using Delaviridine (U-90512) as a comparator.; type: functional
[2] = Apparent terminal disposition half life […] at peroral dose of 15 mg/kg.; type: ADME, organism-based; set-up: dose 15 mg/kg, route oral; conditions: po, read-out: T1/2 beta (converted)
[3] = Steady state volume of distribution (VSS) determined against male Sprague-Dawley rats at an peroral dose of 15 mg/kg.; type: organism-based; set-up: dose 15 mg/kg
Outline: (§2)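 Male Sprague–Dawley rats, fasted, dosed iv and orally in a crossover design with a 1-week washout between treatments (N = 3). Clearance, Vss and absolute oral bioavailability were taken from the iv and po legs.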

[4] = Steady state volume of distribution (VSS) determined against male Sprague-Dawley rats at an iv dose of 14 mg/kg; type: ADME, organism-based; set-up: dose 14 mg/kg, route intravenous; conditions: rat, in vivo, read-out: Vss; outline: as §2
[5] = Absolute oral bioavailability at an iv dose of 14 mg/kg; type: ADME, organism-based; conditions: in vivo, read-out: Bioavailabiility; outline: as §2
[6] = IV clearance determined at an peroral dose of 15 mg/kg.; type: ADME, organism-based; set-up: dose 15 mg/kg, route oral; conditions: in vivo, po, read-out: Clearance
[7] = Apparent terminal disposition half life […] at iv dose of 14 mg/kg; type: ADME, organism-based; set-up: dose 14 mg/kg, route intravenous; conditions: read-out: T1/2 beta (converted)
[8] = molecular target: Human immunodeficiency virus type 1 reverse transcriptase (Human immunodeficiency virus 1, UniProt Q72547, Y181C); test: Inhibition of Reverse transcriptase (Y181C) using poly(rA)600:oligo(dT)10 as template primer.
[9] = molecular target: Human immunodeficiency virus type 1 reverse transcriptase (Human immunodeficiency virus 1, UniProt Q72547); test: Inhibition of Reverse transcriptase (Wild Type) with poly(rA)600:oligo(dT)10 template primer
Outline: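 Recombinant wild-type HIV-1 RT was assayed for RNA-dependent DNA polymerase activity on poly(rA)600:oligo(dT)10 template:primer. Duplicate points were run at 6 drug concentrations, and IC50 was derived by nonlinear least-squares fit.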

[10] = molecular target: Human immunodeficiency virus type 1 reverse transcriptase (Human immunodeficiency virus 1, UniProt Q72547, P236L); test: Inhibition of Reverse transcriptase (P236L) using poly(rA)600:oligo(dT)10 as template primer.
[11] = test system: Human immunodeficiency virus 1; test: (§3) Antiviral activity against L-drug-resistant viral strain HIV-1 IIIB using L-697,661 as a comparator.; type: functional
[12] = Absolute oral bioavailability at an peroral dose of 30 mg/kg orally; type: ADME, organism-based; conditions: in vivo, read-out: Bioavailabiility; outline: as §2
[13] = IV clearance determined at an peroral dose of 30 mg/kg.; type: ADME, organism-based; set-up: dose 30 mg/kg, route oral; conditions: in vivo, po, read-out: Clearance; outline: as §2
[14] = Apparent terminal disposition half life […] at iv dose of 15 mg/kg; type: ADME, organism-based; set-up: dose 15 mg/kg, route intravenous; conditions: read-out: T1/2 beta (converted)
Rattus norvegicus [15] = test: Steady state volume of distribution (VSS) determined against male Sprague-Dawley rats at an peroral dose of 30 mg/kg.; type: ADME, organism-based; set-up: dose 30 mg/kg, route oral; conditions: in vivo, po; outline: as §2
[16] = IV clearance determined at an iv dose of 15 mg/kg; type: ADME, organism-based; set-up: dose 15 mg/kg, route intravenous; conditions: in vivo
[17] = Half life of the parent compound upon microsomal incubation in the presence of hepatic microsomal cytochrome P450.; type: ADME, Microsome; conditions: liver microsomes
[18] = Oral bioavailability (dose 15 mg/kg i.v.); type: ADME, organism-based; conditions: eutheria, in vivo; outline: as §2
[19] = Apparent terminal disposition half life […] at peroral dose of 30 mg/kg.; type: ADME, organism-based; set-up: dose 30 mg/kg, route oral; conditions: po, read-out: T1/2 beta (converted)
[20] = test system: Human immunodeficiency virus 1; test: Antiviral activity against BHAP-resistant viral strain HIV-1 IIIB using Delaviridine (U-90512) as a comparator.; type: functional
[21] = Steady state volume of distribution (VSS) determined against male Sprague-Dawley rats at an iv dose of 15 mg/kg; type: ADME, organism-based; set-up: dose 15 mg/kg, route intravenous; conditions: rat, in vivo, read-out: Vss; outline: as §2
[22] = test system: Human immunodeficiency virus 1; test: as §1; type: functional, organism-based
[23] = test system: Human immunodeficiency virus 1; test: as §3; type: functional, organism-based
[24] = Absolute oral bioavailability at an peroral dose of 30.3 mg/kg orally.; type: ADME, organism-based; conditions: in vivo, read-out: Bioavailabiility; outline: as §2
[25] = Steady state volume of distribution (VSS) determined against male Sprague-Dawley rats at an iv dose of 15.2 mg/kg; type: ADME, organism-based; set-up: dose 15.2 mg/kg, route intravenous; conditions: rat, in vivo, read-out: Vss; outline: as §2
Rattus norvegicus [26] = test: Steady state volume of distribution (VSS) determined against male Sprague-Dawley rats at an peroral dose of 30.3 mg/kg.; type: ADME, organism-based; set-up: dose 30.3 mg/kg, route oral; conditions: in vivo, po; outline: as §2
[27] = Apparent terminal disposition half life […] at iv dose of 15.2 mg/kg; type: ADME, organism-based; set-up: dose 15.2 mg/kg, route intravenous; conditions: read-out: T1/2 beta (converted)
[28] = IV clearance determined at an iv dose of 15.2 mg/kg; type: ADME, organism-based; set-up: dose 15.2 mg/kg, route intravenous; conditions: in vivo; outline: as §2
[29] = Absolute oral bioavailability at an iv dose of 15.2 mg/kg; type: ADME, organism-based; conditions: in vivo, read-out: Bioavailabiility; outline: as §2
[30] = IV clearance determined at an peroral dose of 30.3 mg/kg.; type: ADME, organism-based; set-up: dose 30.3 mg/kg, route oral; conditions: in vivo, po, read-out: Clearance; outline: as §2
[31] = Apparent terminal disposition half life […] at peroral dose of 30.3 mg/kg.; type: ADME, organism-based; set-up: dose 30.3 mg/kg, route oral; conditions: po, read-out: T1/2 beta (converted)
[32] = molecular target: Human immunodeficiency virus type 1 reverse transcriptase (Human immunodeficiency virus 1) (UniProt Q72547); test: Percent inhibition of Reverse transcriptase (RNA-dependent DNA polymerase activity against Wild Type RT) using poly(rA)600:oligo(dT)10 as template primer at 1 uM
Outline: (§4)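 Recombinant RT (WT, P236L or Y181C) was assayed for RNA-dependent DNA polymerase activity with poly(rA)600:oligo(dT)10 as template:primer. Percent inhibition was measured with compound at a single concentration of 1 μM.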

[33] = test system: Human immunodeficiency virus type 1 reverse transcriptase (Human immunodeficiency virus 1), Q72547 [Y181C]; test: Percent inhibition of Reverse transcriptase (RNA-dependent DNA polymerase activity against Y181C RT) using poly(rA)600:oligo(dT)10 as template primer at 1 uM; outline: as §4
[34] = molecular target: Human immunodeficiency virus type 1 reverse transcriptase (Human immunodeficiency virus 1) (UniProt Q72547); test: Percent inhibition of Reverse transcriptase (RNA-dependent DNA polymerase activity against P236l RT) using poly(rA)600:oligo(dT)10 as template primer at 1 uM; outline: as §4
[35] = IV clearance determined at an peroral dose of 30.2 mg/kg.; type: ADME, organism-based; set-up: dose 30.2 mg/kg, route oral; conditions: in vivo, po, read-out: Clearance; outline: as §2
[36] = Apparent terminal disposition half life […] at peroral dose of 30.2 mg/kg.; type: ADME, organism-based; set-up: dose 30.2 mg/kg, route oral; conditions: po, read-out: T1/2 beta (converted)
Rattus norvegicus [37] = test: Steady state volume of distribution (VSS) determined against male Sprague-Dawley rats at an peroral dose of 30.2 mg/kg.; type: ADME, organism-based; set-up: dose 30.2 mg/kg, route oral; conditions: in vivo, po; outline: as §2

| SMILES | EC90 [1] | IC50 [8] | IC50 [9] | IC50 [10] | EC90 [11] | other results |
| --- | --- | --- | --- | --- | --- | --- |
| CC(C)Nc1cccnc1N1CCN(C(=O)c2cc3cc(NS(C)(=O)=O)ccc3[nH]2)CC1 [DELAVIRDINE] | > 10000 nM | – | – | – | – | half-life [2]: 60 min; Vdss [3]: 1.21 L/kg; Vd [4]: 1.21 L/kg; bioavailability [5]: 64%; CL/F [6]: 13.6 mL/min/kg; half-life [7]: 60 min |
| CCc1cccnc1N(CC)C1CCN(C(=O)c2cc3cc(NS(C)(=O)=O)ccc3[nH]2)CC1 | – | 430 nM | 98 nM | 210 nM | – | – |
| CCCc1cccnc1N(CC)C1CCN(C(=O)c2cc3cc(NS(C)(=O)=O)ccc3[nH]2)CC1 | 100 nM | 450 nM | 270 nM | 370 nM | 90 nM | bioavailability [12]: 9.8%; CL/F [13]: 67 mL/min/kg; half-life [14]: 49.2 min; Vss (Rattus norvegicus [15]): 3.2 L/kg; clearance [16]: 67 mL/min/kg; half-life [17]: 1.68 min; bioavailability [18]: 9.8%; half-life [19]: 49.2 min; EC90 [20]: 40 nM; Vd [21]: 3.2 L/kg |
| CCNc1cccnc1N(CC)C1CCN(C(=O)c2cc3cc(NS(C)(=O)=O)ccc3[nH]2)CC1 | – | 390 nM | 430 nM | 360 nM | – | – |
| CCc1cccnc1N(C)C1CCN(C(=O)c2cc3cc(NS(C)(=O)=O)ccc3[nH]2)CC1 | – | 2000 nM | 61 nM | 1100 nM | – | – |
| COCc1cccnc1N(C)C1CCN(C(=O)c2cc3cc(NS(C)(=O)=O)ccc3[nH]2)CC1 | – | 11000 nM | 140 nM | 6800 nM | – | EC50 [22]: 3000 nM; EC50 [23]: > 3000 nM |
| CCN(c1ncccc1COC)C1CCN(C(=O)c2cc3cc(NS(C)(=O)=O)ccc3[nH]2)CC1 | 770 nM | 840 nM | 140 nM | 300 nM | 1000 nM | – |
| CCc1cc(NCc2nc3c(Cl)ccc(Cl)c3o2)c(O)nc1C [L-697661] | 430 nM | – | – | – | > 10000 nM | EC90 [20]: 4000 nM |
| CC(C)Cc1cccnc1N(C)C1CCN(C(=O)c2cc3cc(NS(C)(=O)=O)ccc3[nH]2)CC1 | 1800 nM | 2600 nM | 510 nM | 1100 nM | – | bioavailability [24]: 64%; Vd [25]: 2.73 L/kg; Vss (Rattus norvegicus [26]): 2.73 L/kg; half-life [27]: 53.4 min; half-life [17]: 5.9 min; clearance [28]: 45 mL/min/kg; bioavailability [29]: 64%; CL/F [30]: 45 mL/min/kg; half-life [31]: 53.4 min; EC50 [23]: > 1000 nM |
| CCN(c1ncccc1NC(C)C)C1CCN(C(=O)c2cc3cc(NS(C)(=O)=O)ccc3[nH]2)CC1 | – | – | – | 170 nM | – | – |
| CCCc1cccnc1N(C)C1CCN(C(=O)c2cc3cc(NS(C)(=O)=O)ccc3[nH]2)CC1 | – | – | – | – | – | inhibition [32]: 84%; inhibition [33]: 25%; inhibition [34]: 40% |
| CCN(c1ncccc1CC(C)C)C1CCN(C(=O)c2cc3cc(NS(C)(=O)=O)ccc3[nH]2)CC1 | 1000 nM | 880 nM | 410 nM | 430 nM | 100 nM | half-life [17]: 2.29 min; EC90 [20]: 50 nM |
| COC(=O)c1cccnc1N(C)C1CCN(C(=O)c2cc3cc(NS(C)(=O)=O)ccc3[nH]2)CC1 | – | 21000 nM | 250 nM | 13000 nM | – | – |
| CC(C)Nc1cccnc1N(C)C1CCN(C(=O)c2cc3cc(NS(C)(=O)=O)ccc3[nH]2)CC1 | – | – | – | – | 1000 nM | CL/F [35]: 44 mL/min/kg; half-life [14]: 40.2 min; bioavailability [18]: 4.3%; half-life [36]: 40.2 min; Vss (Rattus norvegicus [37]): 2.5 L/kg; Vd [21]: 2.5 L/kg |
| CN(c1ncccc1CO)C1CCN(C(=O)c2cc3cc(NS(C)(=O)=O)ccc3[nH]2)CC1 | – | 15000 nM | – | 7000 nM | – | – |
| CCCN(c1ncccc1CC)C1CCN(C(=O)c2cc3cc(NS(C)(=O)=O)ccc3[nH]2)CC1 | – | 910 nM | 130 nM | 540 nM | – | – |
